# According to ChEMBL document CHEMBL1148178, “Dicranin, an antimicrobial and 15-lipoxygenase inhibitor from the moss Dicranum scoparium” (1993):
# Assays:
# Glycine max [1] = assay: Inhibition of soybean 15-LOX at 4 uM
# In short: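 15-lipoxygenase assay run by a literature method with arachidonic acid (40 μM) as substrate.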
# Glycine max [2] = assay: Inhibition of soybean 15-LOX at 0.36 uM
# In short: (§1)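 15-Lipoxygenase inhibition assay run with arachidonic acid (40 μM) as the substrate, at the single test concentration given in each line.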
# Glycine max [3] = assay: Inhibition of soybean 15-LOX at 33 ug/ml; in short: as §1
SMILES,inhibition (Glycine max [1]) [%],inhibition (Glycine max [2]) [%],inhibition (Glycine max [3]) [%]
CCCCCC#CCC#CCC#CCC#CCCCC(=O)O,95,,
Oc1ccccc1O,,37,33
